Consider 29 compounds from the M2OR odorant receptor database.

Structures are written as SMILES.

The first experiment has as its target T1, OR2A1 (Homo sapiens) (UniProt Q8NGT9).
T1 sequence (whole entry): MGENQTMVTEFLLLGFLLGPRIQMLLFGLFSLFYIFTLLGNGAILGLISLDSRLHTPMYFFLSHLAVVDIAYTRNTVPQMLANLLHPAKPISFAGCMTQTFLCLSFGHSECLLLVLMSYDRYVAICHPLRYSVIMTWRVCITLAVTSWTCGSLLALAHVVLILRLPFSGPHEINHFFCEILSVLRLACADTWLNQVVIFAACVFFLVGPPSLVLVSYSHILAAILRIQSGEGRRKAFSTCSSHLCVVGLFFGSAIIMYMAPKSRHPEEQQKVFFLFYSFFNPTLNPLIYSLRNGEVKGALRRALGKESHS
Conditions: stereoisomer not certain. The procedure, abridged:
(§1)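 Assay methods differ from source to source, frequently being transient luciferase assays in mammalian cell lines. For each receptor–molecule pair, the label responsive (active) applies when the original authors judged the measured signal statistically different from baseline, and non-responsive (inactive) applies otherwise.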
As for `CCCCCCCC(=O)OC`, the “odorant receptor agonist call” value is “inactive”.
On the same count and under the same terms, the entry for `CC(C)=CCCC(C)=CCCC(C)=CCO` is “inactive”; for `CCCCC(=O)C(C)=O` it is “inactive”.
Same read-out and setting: the entry for `C=C(C)C1CC=C(C)CC1` (stereo not given) is “inactive”; for `CCCCCCCCCCCC(=O)OC` it is “inactive”; for `Cc1cnc(C)cn1` it is “inactive”.
Still for that read-out and setting: then `CCCCCCCCCCCCCCC(=O)O`, with “inactive”; and `CCCCCCCCCCCC(=O)OCC`, with “inactive”; and `CCC(=O)O`, with “inactive”.
As for `Cc1cccc(C)c1C`, the “odorant receptor agonist call” value was “inactive”.
Still for that read-out and setting: the entry for `CCCCCCCCCC(=O)OC` is “inactive”.
The same measure, in the same setting: then `CCCCCCCCO`, with “inactive”; and `CCCCCCCCCCCC(=O)O`, with “inactive”.
Still for that read-out and setting: the entry for `CCCCCCCCCCCCCCCCCC(=O)[O-].[H+]` is “inactive”.
With `CCCCCCCCCCCCCC(=O)O`, the “odorant receptor agonist call” value is “inactive”.
Consider `CCC(O)CC`, for which the “odorant receptor agonist call” value is “inactive”.
The same measure, in the same setting: then `C=C1CCC2CC1C2(C)C` (stereo not given), with “inactive”.
Same read-out and setting: the entry for `CCCCCCCCCCCCCCCC(=O)[O-].[H+]` is “inactive”.
As to `CCCCCCCCCCCCO`, the “odorant receptor agonist call” value was “inactive”.
The same measure, in the same setting: the entry for `CCCCCCCC(=O)[O-].[H+]` is “inactive”; for `CC(C=O)Cc1ccc(C(C)(C)C)cc1` (stereo not given) it is “inactive”.
The same measure, in the same setting: then `CCCCCCCCCCCCCCCC(=O)OCC`, with “inactive”.
The same measure, in the same setting: the entry for `Cc1ccc(C(C)C)cc1` is “inactive”; for `CC(=O)O` it is “inactive”; for `CCCCCCCCCCCCCCCCCC(=O)OCC` it is “inactive”.
With `COc1ccc2[nH]cc(CCNC(C)=O)c2c1`, the “odorant receptor agonist call” value is “inactive”.

A further experiment has as its target T2, OR2A7 (Homo sapiens) (UniProt Q96R45).
T2 sequence (whole entry): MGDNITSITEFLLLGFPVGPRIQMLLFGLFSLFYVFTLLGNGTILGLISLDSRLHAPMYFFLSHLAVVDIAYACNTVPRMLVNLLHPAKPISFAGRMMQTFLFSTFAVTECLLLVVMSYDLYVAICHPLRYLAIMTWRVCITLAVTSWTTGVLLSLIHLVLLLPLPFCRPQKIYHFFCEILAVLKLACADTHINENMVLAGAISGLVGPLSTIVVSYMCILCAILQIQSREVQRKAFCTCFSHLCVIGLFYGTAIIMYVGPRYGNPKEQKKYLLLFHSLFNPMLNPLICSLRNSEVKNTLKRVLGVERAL
Conditions: stereoisomer not certain. The gist of the method: as §1
Consider `CCCCCCCC(=O)OC`, for which the “odorant receptor agonist call” value was “inactive”.
Still for that read-out and setting: then `CC(C)=CCCC(C)=CCCC(C)=CCO`, with “inactive”; and `CCCCC(=O)C(C)=O`, with “inactive”; and `C=C(C)C1CC=C(C)CC1` (stereo not given), with “inactive”.
On the same count and under the same terms, then `CC1=CCC2CC1C2(C)C` (stereo not given), with “active”; and `CCCCCCCCCCCC(=O)OC`, with “inactive”; and `Cc1cnc(C)cn1`, with “inactive”.
Still for that read-out and setting: the entry for `CCCCCCCCCCCCCCC(=O)O` is “inactive”; for `CC(C)(C)c1ccccc1` it is “active”.
With `CCCCCCCCCCCC(=O)OCC`, the “odorant receptor agonist call” value is “inactive”.
Take `CCC(=O)O`: the “odorant receptor agonist call” value is “inactive”.
In the case of `Cc1cccc(C)c1C`, the “odorant receptor agonist call” value is “inactive”.
On the same count and under the same terms, then `CCCCCCCCCC(=O)OC`, with “inactive”; and `CCCCCCCCO`, with “inactive”; and `CC(CC=O)c1ccccc1` (stereo not given), with “inactive”.
Still for that read-out and setting: then `CCCCCCCCCCCC(=O)O`, with “active”; and `CCCCCCCCCCCCCCCCCC(=O)[O-].[H+]`, with “active”.
On the same count and under the same terms, then `CCCCCCCCCCCCCC(=O)O`, with “inactive”; and `CCC(O)CC`, with “inactive”; and `C=C1CCC2CC1C2(C)C` (stereo not given), with “active”.
As to `CCCCCCCCCCCCCCCC(=O)[O-].[H+]`, the “odorant receptor agonist call” value was “inactive”.
Still for that read-out and setting: the entry for `CCCCCCCCCCCCO` is “inactive”; for `CCCCCCCC(=O)[O-].[H+]` it is “active”.
On the same count and under the same terms, then `CC(C=O)Cc1ccc(C(C)(C)C)cc1` (stereo not given), with “active”; and `CCCCCCCCCCCCCCCC(=O)OCC`, with “inactive”.
On the same count and under the same terms, then `Cc1ccc(C(C)C)cc1`, with “inactive”; and `CC(=O)O`, with “inactive”.
With `CCCCCCCCCCCCCCCCCC(=O)OCC`, the “odorant receptor agonist call” value is “inactive”.
On the same count and under the same terms, the entry for `COc1ccc2[nH]cc(CCNC(C)=O)c2c1` is “inactive”.
